This note sets out measurements from ChEMBL document CHEMBL3351477, “A C-14 labeled Py-Im polyamide localizes to a subcutaneous prostate cancer tumor” (Bioorg Med Chem, 2014).

The subject of data set [1] is Tumour. Description: Drug level in human LNCaP cells xenografted NSG mouse tumor at 20 nmol, ip measured after 24 hrs by liquid scintillation counting method. Type of data set: ADME, organism-based, Neoplasm. As to conditions: in vivo; call rule not given here. In a few lines:
(§1)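 Male NSG mice bearing subcutaneous flank LNCaP xenografts. The graft was 2.5M cells in 200 μL of 1:1 culture medium/matrigel, using cells at or below passage 25 with >90% viability by trypan blue. C-14 labeled compound was given i.p. at 20 nmol per animal 4-8 weeks after engraftment. Mice were euthanized by CO2. Tumor, kidney, liver and lung were excised.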
(In xenograft studies the graft and the host belong to different species.)

For data set [2], the system named is Kidney. Description: Drug level in human LNCaP cells xenografted NSG mouse kidney at 20 nmol, ip measured after 24 hrs by liquid scintillation counting method. Type of data set: ADME, organism-based. The note with it: in vivo. In a few lines:
as §1

Data set [3] concerns Lung. Description: Drug level in human LNCaP cells xenografted NSG mouse lung at 20 nmol, ip measured after 24 hrs by liquid scintillation counting method. Type of data set: ADME, organism-based. The note with it: in vivo. In outline:
as §1

The test system of data set [4] is Liver. Description: Drug level in human LNCaP cells xenografted NSG mouse liver at 20 nmol, ip measured after 24 hrs by liquid scintillation counting method. As to conditions: in vivo. Type of data set: ADME, organism-based. In outline: as §1
For data set [5], the system named is Kidney. Description: Drug level in human LNCaP cells xenografted NSG mouse kidney at 20 nmol, ip dosed on days 1, 4 and 7 measured 24 hrs after last dose by liquid scintillation counting method relative to single injection dose. Type of data set: ADME, organism-based. As to conditions: in vivo. In outline: as §1
Data set [6] has as its system Liver. Description: Drug level in human LNCaP cells xenografted NSG mouse liver at 20 nmol, ip dosed on days 1, 4 and 7 measured 24 hrs after last dose by liquid scintillation counting method relative to single injection dose. Type of data set: ADME, organism-based. The note with it: in vivo. In outline:
as §1

For data set [7], the system named is Tumour. Description: Drug level in human LNCaP cells xenografted NSG mouse tumor at 20 nmol, ip measured after 24 hrs by liquid scintillation counting method relative to other tissues. Type of data set: ADME, organism-based, Neoplasm. As to conditions: in vivo. In outline: as §1
In data set [8] the test system is Liver. Description: Drug level in human LNCaP cells xenografted NSG mouse liver at 20 nmol, ip measured after 24 hrs by liquid scintillation counting method relative to kidney. Type of data set: ADME, organism-based. As to conditions: in vivo. In a few lines:
as §1

In data set [9] the test system is Liver. Description: Drug level in human LNCaP cells xenografted NSG mouse liver at 20 nmol, ip measured after 24 hrs by liquid scintillation counting method relative to lung. Type of data set: ADME, organism-based. The note with it: in vivo. In a few lines:
as §1

Data set [10] deals with Tumour. Description: Drug level in human LNCaP cells xenografted NSG mouse tumor at 20 nmol, ip measured up to 1 to 7 days by liquid scintillation counting method. The note with it: in vivo. Type of data set: ADME, organism-based, Neoplasm. In a few lines:
as §1

Data set [11] relates to Kidney. Description: Drug level in human LNCaP cells xenografted NSG mouse kidney at 20 nmol, ip measured up to 1 to 7 days by liquid scintillation counting method. Type of data set: ADME, organism-based. The note with it: in vivo. In outline:
as §1

Data set [12] concerns Liver. Description: Drug level in human LNCaP cells xenografted NSG mouse liver at 20 nmol, ip measured up to 1 to 7 days by liquid scintillation counting method. Type of data set: ADME, organism-based. The note with it: in vivo. In a few lines:
as §1

Data set [13] has as its system Lung. Description: Drug level in human LNCaP cells xenografted NSG mouse lung at 20 nmol, ip measured up to 1 to 7 days by liquid scintillation counting method. Type of data set: ADME, organism-based. The note with it: in vivo. In outline:
as §1

Data set [14] deals with Tumour. Description: Drug level in human LNCaP cells xenografted NSG mouse tumor at 20 nmol, ip dosed on days 1, 4 and 7 measured 24 hrs after last dose by liquid scintillation counting method relative to single injection dose. Type of data set: ADME, organism-based, Neoplasm. As to conditions: in vivo. In a few lines: as §1
For data set [15], the system named is Tumour. Description: Drug level in human LNCaP cells xenografted NSG mouse tumor at 20 nmol, ip measured after 4 hrs by liquid scintillation counting method relative to liver. Type of data set: ADME, organism-based. As to conditions: in vivo. In a few lines:
as §1

The test system of data set [16] is Tumour. Description: Drug level in human LNCaP cells xenografted NSG mouse tumor at 20 nmol, ip measured after 24 hrs by liquid scintillation counting method relative to liver. Type of data set: ADME, organism-based. The note with it: in vivo. In a few lines: as §1
Data set [17] relates to Tumour. Description: Drug level in human LNCaP cells xenografted NSG mouse tumor at 20 nmol, ip dosed on days 1, 4 and 7 measured 24 hrs after last dose by liquid scintillation counting method. Type of data set: ADME, organism-based, Neoplasm. The note with it: in vivo, read-out: Drug uptake. In a few lines:
as §1

Regarding `C[14C](=O)N[C@H](CCNC(=O)c1cc(NC(=O)c2cc(NC(=O)c3cc(NC(=O)c4nccn4C)cn3C)cn2C)cn1C)C(=O)Nc1cn(C)c(C(=O)Nc2cc(C(=O)Nc3cc(C(=O)Nc4cc(C(=O)NCCCN(C)CCCNC(=O)c5cccc(C(=O)O)c5)n(C)c4)n(C)c3)n(C)c2)n1`, the Drug uptake entry in the data set on Tumour [1], in the data set with Kidney [2], in the data set on Lung [3] and in the data set with Liver [4] was “Active” throughout.
For the compound `CN(CCCNC(=O)c1cc(NC(=O)c2cc(NC(=O)c3cc(NC(=O)c4nc(NC(=O)[C@H](N)CCNC(=O)c5cc(NC(=O)c6cc(NC(=O)c7cc(NC(=O)c8nccn8C)cn7C)cn6C)cn5C)cn4C)cn3C)cn2C)cn1C)CCCN[14C](=O)c1cccc([14C](=O)O)c1`, the Drug uptake entry in the data set with Tumour [1] is “Active”; in the data set on Kidney [2] it was “Active”; in the data set on Lung [3], 0.93 mg/kg; with Liver [4], “Active”.
In the case of `CC(=O)N[C@H](CCNC(=O)c1cc(NC(=O)c2cc(NC(=O)c3cc(NC(=O)c4nccn4C)cn3C)cn2C)cn1C)C(=O)Nc1cn(C)c(C(=O)Nc2cc(C(=O)Nc3cc(C(=O)Nc4cc(C(=O)NCCCN(C)CCCN[14C](=O)c5cccc([14C](=O)O)c5)n(C)c4)n(C)c3)n(C)c2)n1`, the “fold change (FC)” value is given as 1.8 in the data set with Kidney [5]; 1.8 in the data set with Liver [6]; 2 in the data set on Tumour [7]; 4.2 with Liver [8]; 8.7 in the data set with Liver [9]; 2.4 in the data set with Tumour [14]. The entries for the “fold change (FC)” value in the data set on Tumour [15] and in the data set on Tumour [16] were 2 and 1.5, respectively. Also, the concentration with Tumour [1] (read-out: Drug uptake) was 1060 nM; with Tumour [17], 2500 nM. In addition, the Drug uptake in the data set with Kidney [2] was found to be 0.25 mg/kg; with Lung [3] it was 0.12 mg/kg; with Liver [4], 1.04 mg/kg; with Tumour [10], 0.45 mg/kg; in the data set with Kidney [11] it was 0.05 mg/kg; in the data set on Liver [12] it was 0.27 mg/kg. In the data set with Lung [13], the Drug uptake was found to be 0.06 mg/kg.
